Source: ChEMBL document CHEMBL3091449, “Synthesis and antimicrobial profile of N-substituted imidazolium oximes and their monoquaternary salts against multidrug resistant bacteria” (2013)

Key:
Type in all cases: functional
[1] = test system: Clostridium perfringens; assay: Antibacterial activity against Clostridium perfringens FNSST 4999 after 18 to 24 hrs by two-fold broth microdilution assay
Procedure, shortened: (§1)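 CLSI two-fold broth microdilution. Compounds dissolved in DMSO, 10 mg/mL stock, serially diluted to 400–0.09 µg/mL in Mueller Hinton broth. Wells inoculated with 10^6 CFU/mL bacteria and incubated 18–24 h at 37 °C. 0.2 mg/mL INT added for 30 min. MIC taken as the lowest concentration with no visible growth or pink colour. Triplicate.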

[2] = test system: Bacillus cereus; assay: Antibacterial activity against Bacillus cereus ATCC 11778 after 18 to 24 hrs by two-fold broth microdilution assay
Procedure, shortened: (§2)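 CLSI two-fold broth microdilution was used. Compounds were dissolved in DMSO, brought to 10 mg/mL in medium, then serially diluted in Mueller Hinton broth over 400–0.09 µg/mL. Overnight MHB cultures were diluted to 10^6 CFU/mL, and 10 µL was added per well. Plates were incubated 18–24 h at 37 °C, then 0.2 mg/mL INT was added for 30 min at 37 °C. MIC was the lowest concentration with no visible growth or pink colour, triplicate.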

[3] = test system: Klebsiella pneumoniae; assay: Antibacterial activity against TEM-1/SHV-12 expressing Klebsiella pneumoniae isolate 303 after 18 to 24 hrs by two-fold broth microdilution assay; procedure, shortened: as §2
[4] = test system: Staphylococcus aureus; assay: Antibacterial activity against Staphylococcus aureus ATCC 25923 after 18 to 24 hrs by two-fold broth microdilution assay; procedure, shortened: as §2
[5] = test system: Enterobacter cloacae; assay: Antibacterial activity against TEM-1/CTX-M-15 expressing Enterobacter cloacae isolate 62 after 18 to 24 hrs by two-fold broth microdilution assay
[6] = test system: Escherichia coli; assay: Ratio of gentamicin MIC to compound MIC for Escherichia coli FNSST 982
[7] = test system: Klebsiella pneumoniae; assay: Ratio of gentamicin MIC to compound MIC for Klebsiella pneumoniae FNSST 011
[8] = test system: Escherichia coli; assay: Antibacterial activity against TEM-1/SHV-12 expressing Escherichia coli isolate 237 after 18 to 24 hrs by two-fold broth microdilution assay; procedure, shortened: as §1
[9] = test system: Staphylococcus aureus; assay: Antibacterial activity against Staphylococcus aureus ATCC 25923 assessed as diameter of zone of inhibition at 250 ug/disc after 24 hrs by disc diffusion method; conditions: ATCC 25923, 24 h, read-out: DIZ
Procedure, shortened: (§3)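 Bacteria were grown overnight at 37 °C in TSB to about 10^6 cfu/mL, and 100 µL was spread on Mueller Hinton agar. Sterile 6 mm discs were each loaded with 25 µL of a 10 mg/mL stock in 96% ethanol, giving 250 µg/disc. Ethanol served as the negative control. Plates were incubated 24 h at 37 °C. Inhibition zone diameter was measured including the disc, in triplicate, as mean ± SE.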

[10] = test system: Aeromonas hydrophila; assay: Antibacterial activity against Aeromonas hydrophila FNSST 014 after 18 to 24 hrs by two-fold broth microdilution assay; procedure, shortened: as §2
[11] = test system: Enterococcus faecalis; assay: Antibacterial activity against Enterococcus faecalis ATCC 29212 assessed as diameter of zone of inhibition at 250 ug/disc after 24 hrs by disc diffusion method; conditions: ATCC 29212, 24 h, read-out: DIZ; procedure, shortened: as §3
[12] = test system: Clostridium perfringens; assay: Antibacterial activity against Clostridium perfringens FNSST 4999 assessed as diameter of zone of inhibition at 250 ug/disc after 24 hrs by disc diffusion method; conditions: FNSST 4999, 24 h, read-out: DIZ
Procedure, shortened: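 Disc diffusion per CLSI: 100 µL of 10^6 cfu/mL bacterial suspension spread on Mueller Hinton agar. 6 mm discs loaded with 25 µL of 10 mg/mL compound stock in 96% ethanol (250 µg/disc); ethanol as negative control. Incubated 24 h at 37 °C. Inhibition zone diameter measured in mm including the disc, triplicate, reported as mean ± SE.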

[13] = test system: Acinetobacter baumannii; assay: Ratio of imipenem MIC to compound MIC for Acinetobacter baumannii isolate 170
[14] = test system: Pseudomonas aeruginosa; assay: Antibacterial activity against Pseudomonas aeruginosa FNSST 982 after 18 to 24 hrs by two-fold broth microdilution assay; procedure, shortened: as §2
[15] = test system: Acinetobacter baumannii; assay: Antibacterial activity against SIM-1 expressing Acinetobacter baumannii isolate 170 after 18 to 24 hrs by two-fold broth microdilution assay; procedure, shortened: as §1
[16] = test system: Escherichia coli; assay: Antibacterial activity against Escherichia coli FNSST 982 assessed as diameter of zone of inhibition at 250 ug/disc after 24 hrs by disc diffusion method; conditions: FNSST 982, 24 h, read-out: DIZ; procedure, shortened: as §3
[17] = test system: Pseudomonas aeruginosa; assay: Ratio of meropenem MIC to compound MIC for Pseudomonas aeruginosa isolate 197
[18] = test system: Enterococcus faecalis; assay: Antibacterial activity against Enterococcus faecalis ATCC 29212 after 18 to 24 hrs by two-fold broth microdilution assay; procedure, shortened: as §2
[19] = test system: Aeromonas caviae; assay: Antibacterial activity against […] expressing Aeromonas caviae isolate 258 after 18 to 24 hrs by two-fold broth microdilution assay; procedure, shortened: as §2
[20] = test system: Aspergillus fumigatus; assay: Antifungal activity against Aspergillus fumigatus FNSST 3833 assessed as diameter of zone of inhibition at 250 ug/disc after 72 hrs by disc diffusion method; conditions: FNSST 3833, 72 h, read-out: DIZ
Procedure, shortened: (§4)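 Fungi were grown overnight at 30 °C in Sabouraud dextrose broth to 10^4 cfu/mL, and 100 µL was spread on Sabouraud dextrose agar. 6 mm discs carried 250 µg (25 µL of a 10 mg/mL stock in 96% ethanol), with ethanol as the negative control. Incubation was at 30 °C for 48 h (yeast) or 72 h (molds). Zone diameter was read including the disc, in triplicate, mean ± SE.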

[21] = test system: Enterobacter cloacae; assay: Antibacterial activity against TEM-1/SHV-12 expressing Enterobacter cloacae isolate 306 after 18 to 24 hrs by two-fold broth microdilution assay
[22] = test system: Escherichia coli; assay: Antibacterial activity against Escherichia coli FNSST 982 after 18 to 24 hrs by two-fold broth microdilution assay; procedure, shortened: as §2
[23] = test system: Pseudomonas aeruginosa; assay: Antibacterial activity against Pseudomonas aeruginosa FNSST 982 assessed as diameter of zone of inhibition at 250 ug/disc after 24 hrs by disc diffusion method; conditions: FNSST 982, 24 h, read-out: DIZ; procedure, shortened: as §3
[24] = test system: Bacillus cereus; assay: Antibacterial activity against Bacillus cereus ATCC 11778 assessed as diameter of zone of inhibition at 250 ug/disc after 24 hrs by disc diffusion method; conditions: ATCC 11778, 24 h, read-out: DIZ; procedure, shortened: as §3
[25] = test system: Klebsiella pneumoniae; assay: Antibacterial activity against Klebsiella pneumoniae FNSST 011 after 18 to 24 hrs by two-fold broth microdilution assay; procedure, shortened: as §2
[26] = test system: Stenotrophomonas maltophilia; assay: Antibacterial activity against […] expressing Stenotrophomonas maltophilia isolate 125 after 18 to 24 hrs by two-fold broth microdilution assay; procedure, shortened: as §2
[27] = test system: Escherichia coli; assay: Antibacterial activity against […] expressing Escherichia coli isolate 4024 after 18 to 24 hrs by two-fold broth microdilution assay; procedure, shortened: as §1
[28] = test system: Kluyvera intermedia; assay: Antibacterial activity against TEM-1/SHV-12/[…] expressing Enterobacter intermedius isolate 243 after 18 to 24 hrs by two-fold broth microdilution assay; procedure, shortened: as §2
[29] = test system: Aeromonas hydrophila; assay: Antibacterial activity against TEM-1/SHV-12 expressing Aeromonas hydrophila isolate 268 after 18 to 24 hrs by two-fold broth microdilution assay; procedure, shortened: as §2
[30] = test system: Enterobacter cloacae; assay: Antibacterial activity against CTX-15 expressing Enterobacter cloacae isolate 51 after 18 to 24 hrs by two-fold broth microdilution assay
[31] = test system: Talaromyces funiculosus; assay: Antifungal activity against Penicillium funiculosum FNSST 3724 assessed as diameter of zone of inhibition at 250 ug/disc after 72 hrs by disc diffusion method; conditions: FNSST 3724, 72 h, read-out: DIZ; procedure, shortened: as §4
[32] = test system: Candida albicans; assay: Antifungal activity against Candida albicans ATCC 10231 assessed as diameter of zone of inhibition at 250 ug/disc after 48 hrs by disc diffusion method; conditions: ATCC 10231, 48 h, read-out: DIZ; procedure, shortened: as §4
[33] = test system: Aeromonas hydrophila; assay: Ratio of gentamicin MIC to compound MIC for Aeromonas hydrophila FNSST 014
[34] = test system: Klebsiella pneumoniae; assay: Antibacterial activity against Klebsiella pneumoniae FNSST 011 assessed as diameter of zone of inhibition at 250 ug/disc after 24 hrs by disc diffusion method; conditions: FNSST 011, 24 h, read-out: DIZ; procedure, shortened: as §3
[35] = test system: Pseudomonas aeruginosa; assay: Ratio of imipenem MIC to compound MIC for Pseudomonas aeruginosa isolate 197
[36] = test system: Pseudomonas aeruginosa; assay: Antibacterial activity against GIM-1 expressing Pseudomonas aeruginosa isolate 197 after 18 to 24 hrs by two-fold broth microdilution assay; procedure, shortened: as §2
[37] = test system: Escherichia coli; assay: Antibacterial activity against […] expressing Escherichia coli isolate 235 after 18 to 24 hrs by two-fold broth microdilution assay; procedure, shortened: as §1
[38] = test system: Aeromonas caviae; assay: Antibacterial activity against TEM-1/CTX-M-15 expressing Aeromonas caviae isolate 260 after 18 to 24 hrs by two-fold broth microdilution assay; procedure, shortened: as §2
[39] = test system: Pseudomonas aeruginosa; assay: Ratio of gentamicin MIC to compound MIC for Pseudomonas aeruginosa FNSST 982
[40] = test system: Aeromonas hydrophila; assay: Antibacterial activity against Aeromonas hydrophila FNSST 014 assessed as diameter of zone of inhibition at 250 ug/disc after 24 hrs by disc diffusion method; conditions: FNSST 014, 24 h, read-out: DIZ; procedure, shortened: as §3
[41] = test system: Acinetobacter baumannii; assay: Ratio of meropenem MIC to compound MIC for Acinetobacter baumannii isolate 170

O/N=C/c1n(Cc2ccccc2)cc[n+]1-c1ccc(F)cc1.[Br-]
MIC [1]: 25 µg/mL
MIC [2]: 6.25 µg/mL
MIC [3]: 12.5 µg/mL
MIC [4]: 6.25 µg/mL
MIC [5]: 6.25 µg/mL
Ratio [6]: 2.5
Ratio [7]: 2.5
MIC [8]: 3.12 µg/mL
zone of inhibition at 250 µg/disc [9]: 19.9 mm
MIC [10]: 12.5 µg/mL
zone of inhibition at 250 µg/disc [11]: 19.6 mm
zone of inhibition at 250 µg/disc [12]: 11.4 mm
Ratio [13]: 20
MIC [14]: 25 µg/mL
MIC [15]: 0.78 µg/mL
zone of inhibition at 250 µg/disc [16]: 15.3 mm
Ratio [17]: 20
MIC [18]: 6.25 µg/mL
MIC [19]: 12.5 µg/mL
zone of inhibition at 250 µg/disc [20]: 19.4 mm
MIC [21]: 6.25 µg/mL
MIC [22]: 12.5 µg/mL
zone of inhibition at 250 µg/disc [23]: 15.9 mm
zone of inhibition at 250 µg/disc [24]: 18.3 mm
MIC [25]: 1.56 µg/mL
MIC [26]: 12.5 µg/mL
MIC [27]: 1.56 µg/mL
MIC [28]: 6.25 µg/mL
MIC [29]: 12.5 µg/mL
MIC [30]: 6.25 µg/mL
zone of inhibition at 250 µg/disc [31]: 17.9 mm
zone of inhibition at 250 µg/disc [32]: 21.9 mm
Ratio [33]: 2.5
zone of inhibition at 250 µg/disc [34]: 14.7 mm
Ratio [35]: 20
MIC [36]: 0.39 µg/mL
MIC [37]: 6.25 µg/mL
MIC [38]: 12.5 µg/mL
Ratio [39]: 2.5
zone of inhibition at 250 µg/disc [40]: 16.5 mm
Ratio [41]: 20
